In ChEMBL document CHEMBL2385072, “Development of oleanane-type triterpenes as a new class of HCV entry inhibitors” (J Med Chem, 2013):
The source made the active and inactive calls. The rule behind the calls is not given here.

Assays:
Hepatitis C virus [1] = assay: Antiviral activity against pseudo HCV infected in human 293T cells assessed as inhibition of HCV pseudo particles entry at 5 uM after 72 hrs by luciferase reporter gene assay; format: functional, Hepacivirus hominis; details: HEK-293T
Hepatitis C virus [2] = assay: Antiviral activity against pseudo HCV infected in human 293T cells assessed as inhibition of HCV pseudo particles entry at 1 uM after 72 hrs by luciferase reporter gene assay; format: functional, Hepacivirus hominis; details: HEK-293T
Hepatitis C virus [3] = assay: Ratio of echinocystic acid IC50 to compound IC50 for pseudo HCV infected in human 293T cells assessed as inhibition of HCV pseudo particles entry after 72 hrs by luciferase reporter gene assay; format: functional, Hepacivirus hominis
Method in brief: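 HCVpp luciferase entry assay in Huh-7 cells, 72 h at 37 °C. Six-point curves at tenfold steps, 1 nM–100 μM or 0.5 nM–50 μM. Each concentration in triplicate, mean and SD.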

HEK-293T = assay: Cytotoxicity against human 293T cells at 50 uM after 48 hrs by Alamar Blue assay; format: cell-based
Method in brief: (§1)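 alamarBlue viability assay in HepG2, HeLa and 293T cells, compound up to 50 μM.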

HeLa = assay: Cytotoxicity against human HeLa cells at 50 uM after 48 hrs by Alamar Blue assay; format: cell-based; method in brief: as §1
HepG2 = assay: Cytotoxicity against human HepG2 cells at 50 uM after 48 hrs by Alamar Blue assay; format: cell-based; details: hepg2, 48 h; method in brief: as §1
Hepatitis C virus [4] = assay: Antiviral activity against pseudo HCV infected in human 293T cells assessed as inhibition of HCV pseudo particles entry after 72 hrs by luciferase reporter gene assay; format: functional, organism-based, Hepacivirus hominis
Method in brief: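 HCVpp (HCV E1/E2 on Env/Vpr-deficient HIV luciferase vector, made in 293T by cotransfection, harvested 72 h) added to 5×10^3 Huh-7 cells/well with compound at final 1 or 5 μM in 1% DMSO; 72 h, 37 °C; luciferase read. Inhibition = 100 − % of DMSO control after uninfected-well background subtraction; VSVpp run in parallel; duplicate, ≥3 experiments.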

[5] = tested on: Vesicular stomatitis virus; assay: Antiviral activity against pseudo VSV infected in human 293T cells assessed as inhibition of vesicular stromatis G protein pseudo particles entry at 5 uM after 72 hrs by luciferase reporter gene assay; format: functional; details: HEK-293T
[6] = tested on: Vesicular stomatitis virus; assay: Antiviral activity against pseudo VSV infected in human 293T cells assessed as inhibition of vesicular stromatis G protein pseudo particles entry at 1 uM after 72 hrs by luciferase reporter gene assay; format: functional; details: HEK-293T
CD81 antigen = target: T1, CD81 antigen (Homo sapiens, UniProt P60033); assay: Binding affinity to CD81 (unknown origin)
T1 sequence (P60033 whole entry): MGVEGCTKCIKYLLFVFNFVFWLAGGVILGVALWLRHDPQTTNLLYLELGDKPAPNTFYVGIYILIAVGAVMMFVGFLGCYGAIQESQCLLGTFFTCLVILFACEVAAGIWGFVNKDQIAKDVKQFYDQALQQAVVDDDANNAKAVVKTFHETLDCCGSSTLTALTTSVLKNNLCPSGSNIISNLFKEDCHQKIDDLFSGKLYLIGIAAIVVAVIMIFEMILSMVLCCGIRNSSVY
Method in brief: (§2)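 BIAcore: E2 immobilized on a streptavidin sensor via SA–biotin and exposed to CD81 at 40.9–654.5 nM to fit K_D. CD81 was also tested together with compound.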

[7] = Hemolytic activity against rabbit RBC after 60 mins by spectrophotometry; format: ADME, cell-based, Oryctolagus cuniculus, Erythrocyte
Method in brief: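 2% rabbit erythrocytes in 130 mM NaCl, 20 mM Tris-HCl pH 7.4 incubated with serially diluted compounds for 60 min at 37 °C. Hemolysis read as absorbance at 540 nm.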

Hepatitis C virus [8] = assay: Antiviral activity against pseudo HCV infected in human 293T cells assessed as inhibition of HCV pseudo particles entry at 10 uM after 72 hrs by luciferase reporter gene assay; format: functional, Hepacivirus hominis; details: HEK-293T
Hepacivirus hominis [9] = assay: Binding affinity to HCV envelope protein E2 protein by SPR method
Method in brief: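 E2 loaded on streptavidin-coated biosensors and exposed to compound at 3.125–100 μM to obtain binding curves and K_D. Competition was also tested as E2 binding to a biotin-labelled compound chip in the presence of free compound at varied doses.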

[10] = Inhibition of HCV envelope protein E2 protein interaction with CD81 receptor (unknown origin) by BIAcore assay; parameters: species or system Hepacivirus hominis; method in brief: as §2
Hepacivirus hominis [11] = assay: Binding affinity to HCV envelope protein E2 protein by pull down assay
Method in brief: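 Biotin-labelled probe incubated with lysate of HCVpp-packaging cells and captured on streptavidin agarose. Free biotin and unlabelled compound served as parallel probes. For competition, excess free compound was added to the lysate. Bound E2 was detected.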

Hepatitis C virus [12] = assay: Antiviral activity against pseudo HCV infected in human Huh7 cells at 10 uM after 72 hrs; format: functional, organism-based; details: Hepacivirus hominis, Huh-7
Method in brief: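 Post-entry: Huh7 cells infected with HCVpp at 37 °C for 6 h, washed, then treated with 10 μM compound at 37 °C for 72 h. Normalized to 0.5% DMSO. CD81 antibody 5 nM as control.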

Hepatitis C virus [13] = assay: Antiviral activity against pseudo HCV infected in human Huh7 cells assessed as inhibition of HCV pseudo particles entry at 10 uM incubated for 3 hrs prior to compound addition measured after 72 hrs; format: functional, organism-based; details: Hepacivirus hominis, Huh-7
Method in brief: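 Post-binding/pre-entry: Huh7 cells incubated with HCVpp at 4 °C for 3 h, washed, then treated with 10 μM compound at 37 °C for 72 h. Normalized to 0.5% DMSO. CD81 antibody 5 nM as control.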

Hepatitis C virus [14] = assay: Antiviral activity against pseudo HCV infected in human Huh7 cells assessed as inhibition of HCV pseudo particles entry at 10 uM incubated for 3 hrs prior to virus addition measured after 72 hrs; format: functional, organism-based; details: Hepacivirus hominis, Huh-7
Method in brief: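 Pretreatment: Huh7 cells exposed to 10 μM compound for 3 h at 37 °C, washed, then infected with HCVpp for 72 h at 37 °C. Normalized to 0.5% DMSO. CD81 antibody 5 nM as control.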

Hepatitis C virus [15] = assay: Antiviral activity against pseudo HCV infected in human Huh7 cells assessed as inhibition of HCV pseudo particles entry at 10 uM incubated for 3 hrs; format: functional, organism-based; details: Hepacivirus hominis, Huh-7
Method in brief: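 Prebinding: Huh7 cells exposed to HCVpp plus 10 μM compound at 4 °C for 3 h, washed free of virus and compound, then cultured 72 h at 37 °C. Normalized to 0.5% DMSO. CD81 antibody 5 nM as control.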

Hepatitis C virus [16] = assay: Antiviral activity against pseudo HCV infected in human Huh7 cells assessed as inhibition of HCV pseudo particles entry at 10 uM after 72 hrs; format: functional, organism-based; details: Hepacivirus hominis, Huh-7
Method in brief: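 Co-treatment: Huh7 cells infected with HCVpp (or VSVpp) with 10 μM compound present throughout, 72 h at 37 °C. Normalized to 0.5% DMSO (final). CD81 antibody (5 nM) was the positive control and an unrelated compound the negative control. Luciferase read-out.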

CC1(C)CC[C@]2(C(=O)NCc3cn(CCCn4cc(CNC(=O)[C@]56CCC(C)(C)C[C@H]5C5=CC[C@@H]7[C@@]8(C)CC[C@H](O)C(C)(C)[C@@H]8CC[C@@]7(C)[C@]5(C)C[C@H]6O)nn4)nn3)[C@H](O)C[C@]3(C)C(=CC[C@@H]4[C@@]5(C)CC[C@H](O)C(C)(C)[C@@H]5CC[C@]43C)[C@@H]2C1
inhibition at 5 µM (Hepatitis C virus [1]): 89% | inhibition at 1 µM (Hepatitis C virus [2]): 86.3% | Ratio IC50 (Hepatitis C virus [3]): 200 | Activity (HEK-293T): Non-toxic | Activity (HeLa): Non-toxic | Activity (HepG2): Non-toxic | IC50 (Hepatitis C virus [4]): 10 nM | inhibition at 5 µM [5]: 11.9% | inhibition at 1 µM [6]: 16.5%

CC1(C)CC[C@]2(C(=O)O)[C@H](O)C[C@]3(C)C(=CC[C@@H]4[C@@]5(C)CC[C@H](O)C(C)(C)[C@@H]5CC[C@]43C)[C@@H]2C1 [ECHINOCYSTIC ACID]
Kd (CD81 antigen): 21 nM | Activity (HEK-293T): Non-toxic | Activity (HeLa): Non-toxic | HC50 at 1 h ([7]; rabbit red blood cells, read-out: CC50): 15 µM | Activity (HepG2): Non-toxic

CC1(C)CC[C@]2(C(=O)O)CC[C@]3(C)C(=CC[C@@H]4[C@@]5(C)CC[C@H](O)C(C)(C)[C@@H]5CC[C@]43C)[C@@H]2C1 [OLEANOLIC_ACID]
Activity ([7]; erythrocyte, 1 h): Toxic | inhibition at 10 µM (Hepatitis C virus [8]): 65% | IC50 (Hepatitis C virus [4]): 10000 nM

CC1(C)CC[C@]2(C(=O)O)CC[C@]3(C)C(=C[C@@H](O)[C@@H]4[C@@]5(C)CC[C@H](O)C(C)(C)[C@@H]5CC[C@]43C)[C@@H]2C1
inhibition at 10 µM (Hepatitis C virus [8]): 50%

CC1(C)CC[C@]2(C(=O)O)CC[C@]3(C)[C@H](C(=O)C[C@@H]4[C@@]5(C)CC[C@H](O)C(C)(C)[C@@H]5CC[C@]43C)[C@@H]2C1
inhibition at 10 µM (Hepatitis C virus [8]): 50%

CC1(C)CC[C@]2(C(=O)O)CC[C@]3(C)C(=CC[C@@H]4[C@@]5(C)CC[C@H](OC6O[C@H](CO)[C@@H](O)[C@H](O)[C@H]6O)[C@@](C)(CO)[C@@H]5CC[C@]43C)[C@@H]2C1 (stereo partly specified)
inhibition at 10 µM (Hepatitis C virus [8]): 0%

CC(=O)O[C@H]1CC[C@]2(C)[C@H]3CC=C4[C@@H]5CC(C)(C)CC[C@]5(C(=O)O)CC[C@@]4(C)[C@]3(C)CC[C@H]2C1(C)C [ACETYL OLEANOLIC ACID]
inhibition at 10 µM (Hepatitis C virus [8]): 10%

CC1(C)CC[C@]2(C(=O)O)CC[C@]3(C)C(=CC[C@@H]4[C@@]5(C)C[C@@H](O)[C@H](O)[C@@](C)(CO)[C@@H]5CC[C@]43C)[C@@H]2C1 [ARJUNOLIC ACID]
inhibition at 10 µM (Hepatitis C virus [8]): 0%

CC1(C)CC[C@]2(C(=O)O)[C@H](O)C[C@]3(C)C(=CC[C@@H]4[C@@]5(C)CC[C@H](O)C(C)(C)[C@@H]5[C@H](O)C[C@]43C)[C@@H]2C1
inhibition at 10 µM (Hepatitis C virus [8]): 5%

CC(=O)OC[C@H]1O[C@@H](O[C@H]2[C@H](OC(C)=O)[C@@H](OC(C)=O)[C@H](OC(=O)[C@]34CCC(C)(C)C[C@H]3C3=CC[C@@H]5[C@@]6(C)CC[C@H](O)C(C)(C)[C@@H]6CC[C@@]5(C)[C@]3(C)C[C@H]4O)O[C@@H]2COC(C)=O)[C@H](OC(C)=O)[C@@H](OC(C)=O)[C@H]1OC(C)=O
inhibition at 5 µM (Hepatitis C virus [1]): 88.6% | inhibition at 1 µM (Hepatitis C virus [2]): 80.4% | Ratio IC50 (Hepatitis C virus [3]): 5 | Activity (HEK-293T): Non-toxic | Activity (HeLa): Non-toxic | Activity (HepG2): Non-toxic | IC50 (Hepatitis C virus [4]): 300 nM | inhibition at 5 µM [5]: 14.9% | inhibition at 1 µM [6]: 11.2%

CC1(C)[C@@H](O)CC[C@]2(C)[C@H]3CC=C4[C@@H]5C[C@](C)(CO)CC[C@]5(C(=O)O)[C@H](O)C[C@@]4(C)[C@]3(C)CC[C@@H]12
inhibition at 10 µM (Hepatitis C virus [8]): 90%

CC1(C)CC[C@]2(C(=O)O)CC[C@]3(C)C(=CC[C@@H]4[C@@]5(C)CC[C@H](O)[C@@](C)(C=O)[C@@H]5CC[C@]43C)[C@@H]2C1
inhibition at 10 µM (Hepatitis C virus [8]): 0%

CC1(C)CC[C@]2(C(=O)O)CC[C@]3(C)C(=CC[C@@H]4[C@@]5(C)CC[C@H](O)[C@@](C)(C(=O)O)[C@@H]5CC[C@]43C)[C@@H]2C1
inhibition at 10 µM (Hepatitis C virus [8]): 0%

CC1(C)CC[C@]2(C(=O)O)[C@H](O)C[C@]3(C)C(=CC[C@@H]4[C@@]5(C)CC[C@H](O)[C@@](C)(C(=O)O)[C@@H]5CC[C@]43C)[C@@H]2C1
inhibition at 10 µM (Hepatitis C virus [8]): 0%

CC1(C)CC[C@]2(C(=O)O)[C@H](O)C[C@]3(C)C(=CC[C@@H]4[C@@]5(C)CC[C@H](O)C(C)(C)[C@@H]5CC[C@]43C)[C@H]2C1 [ECHINOCYSTIC ACID]
inhibition at 5 µM (Hepatitis C virus [1]): 77.7% | inhibition at 1 µM (Hepatitis C virus [2]): 27.5% | Activity (Hepacivirus hominis [9]): Dose-dependent effect | Kd [10]: 24000 nM | Activity (Hepacivirus hominis [11]): Active | Activity (Hepatitis C virus [12]): inactive | inhibition (Hepatitis C virus [13]): Active | inhibition (Hepatitis C virus [14]): Active | inhibition (Hepatitis C virus [15]): Active | inhibition (Hepatitis C virus [16]): Active | inhibition at 10 µM (Hepatitis C virus [8]): 90% | IC50 (Hepatitis C virus [4]): 1400 nM | inhibition at 5 µM [5]: 9% | inhibition at 1 µM [6]: 7.2%

CC1(C)CC[C@]2(C(=O)O)[C@H](O)C[C@]3(C)C(=CC[C@@H]4[C@@]5(C)CC[C@H](O)[C@@](C)(CO)[C@@H]5CC[C@]43C)[C@@H]2C1
inhibition at 10 µM (Hepatitis C virus [8]): 20%
